Test results as given in ChEMBL document CHEMBL4373712, “Bioactivatable Pseudotripeptidization of Cyclic Dipeptides To Increase the Affinity toward Oligopeptide Transporter 1 for Enhanced Oral Absorption: An Application to Cyclo(l-Hyp-l-Ser) (JBP485)” (J Med Chem, 2019).

Columns and labels:
[1] = target: T1, Solute carrier family 15 member 1 (Rattus norvegicus, UniProt P51574); test: Substrate activity at PEPT1 in Sprague-Dawley rat jejunum assessed as effective permeability at 5 mM measured after 15 to 120 mins by HPLC analysis; assay type: ADME, tissue-based; details: 5000 µM
T1 sequence (P51574 whole entry): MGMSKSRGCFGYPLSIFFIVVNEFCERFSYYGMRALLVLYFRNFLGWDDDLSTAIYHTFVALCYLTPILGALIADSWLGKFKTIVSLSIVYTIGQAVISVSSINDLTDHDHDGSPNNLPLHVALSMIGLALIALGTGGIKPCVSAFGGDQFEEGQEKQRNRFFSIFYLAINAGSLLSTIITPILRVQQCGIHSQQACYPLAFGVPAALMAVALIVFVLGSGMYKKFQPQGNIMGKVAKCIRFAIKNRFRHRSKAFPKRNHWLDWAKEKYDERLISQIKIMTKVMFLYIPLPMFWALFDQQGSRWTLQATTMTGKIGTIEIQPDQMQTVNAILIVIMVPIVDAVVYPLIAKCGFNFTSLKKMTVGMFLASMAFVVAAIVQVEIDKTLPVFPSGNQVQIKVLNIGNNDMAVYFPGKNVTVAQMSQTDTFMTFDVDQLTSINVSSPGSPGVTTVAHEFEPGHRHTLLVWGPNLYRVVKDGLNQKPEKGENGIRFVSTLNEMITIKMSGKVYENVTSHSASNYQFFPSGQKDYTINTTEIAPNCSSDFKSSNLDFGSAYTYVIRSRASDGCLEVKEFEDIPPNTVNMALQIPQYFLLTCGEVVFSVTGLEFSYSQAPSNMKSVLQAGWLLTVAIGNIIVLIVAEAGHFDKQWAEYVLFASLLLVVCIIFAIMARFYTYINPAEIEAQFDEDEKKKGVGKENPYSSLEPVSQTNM
Method in brief: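 In situ single-pass jejunal perfusion in fasted (12 h) male SD rats anaesthetised with urethane 1.5 g/kg i.p. About 10 cm of jejunum was perfused at 0.2 mL/min with pH 6.0 HEPES buffer containing 5 mM compound. Outflow was collected 15–120 min after steady state and assayed by HPLC. Peff was calculated from outlet/inlet concentration and volume ratios and segment radius and length.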

[2] = target: T2, Solute carrier family 15 member 1 (Homo sapiens, UniProt P46059); test: Substrate activity at PEPT1 in human Caco2 cells assessed as protein-mediated drug uptake at 0.5 mM measured after 10 mins in pH 7.4 HBSS buffer by UPLC-MS/MS analysis; assay type: ADME, cell-based; details: caco-2, pH 7.4, 10 min, 500 µM
T2 sequence (P46059 whole entry): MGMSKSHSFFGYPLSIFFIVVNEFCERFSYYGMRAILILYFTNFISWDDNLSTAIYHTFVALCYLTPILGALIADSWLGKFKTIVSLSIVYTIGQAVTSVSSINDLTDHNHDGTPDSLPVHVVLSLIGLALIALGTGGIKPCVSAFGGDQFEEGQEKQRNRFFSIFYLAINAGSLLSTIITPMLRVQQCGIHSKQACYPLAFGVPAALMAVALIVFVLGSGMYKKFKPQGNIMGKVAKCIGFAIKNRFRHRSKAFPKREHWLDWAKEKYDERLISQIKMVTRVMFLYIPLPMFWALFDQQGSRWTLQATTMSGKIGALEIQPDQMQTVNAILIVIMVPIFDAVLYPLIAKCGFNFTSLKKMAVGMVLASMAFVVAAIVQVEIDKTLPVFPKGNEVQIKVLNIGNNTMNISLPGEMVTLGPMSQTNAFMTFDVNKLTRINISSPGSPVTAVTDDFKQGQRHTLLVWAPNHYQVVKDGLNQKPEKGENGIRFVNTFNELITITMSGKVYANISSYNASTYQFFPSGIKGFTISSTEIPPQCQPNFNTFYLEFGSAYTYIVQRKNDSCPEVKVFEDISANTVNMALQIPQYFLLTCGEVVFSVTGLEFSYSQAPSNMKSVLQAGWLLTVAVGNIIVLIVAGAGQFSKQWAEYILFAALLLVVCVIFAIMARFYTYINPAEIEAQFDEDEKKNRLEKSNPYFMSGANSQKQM
Method in brief: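 Caco-2 cells incubated 10 min with 0.5 mM compound in HBSS at pH 6.0 or pH 7.4, washed three times in ice-cold PBS pH 7.4, homogenised. Protein by DC assay; drug by UPLC-MS/MS; n=3.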

[3] = Half life in pH 4.5 acetate buffer at 5 mM by HPLC analysis; assay type: physicochemical
Method in brief: (§1)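 Compound at 5 mM in 0.1 M HCl, pH 4.5 acetate buffer, pH 5.8/6.8/7.2 phosphate buffers, SGF (pH 1.2) and SIF (pH 6.8), prepared per Chinese Pharmacopoeia. Samples taken at 0-20 h and analyzed by HPLC-UV. k = 2.303×slope of log C versus time; t1/2 = 0.693/k.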

[4] = Half life in Sprague-Dawley rat plasma at 5 mM by HPLC analysis; assay type: ADME, cell-free
Method in brief: (§2)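 Jejunum and liver homogenates from male SD rats in pH 7.4 PBS, adjusted to 200 µg/mL protein, and rat plasma. Each incubated with compound at 5 mM at 37 °C.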

[5] = target: T1, Solute carrier family 15 member 1; test: Ratio of compound effect for substrate activity at PEPT1 in Sprague-Dawley rat jejunum assessed as effective permeability in absence of non-metabolized PEPT1 substrate Gly-Sar to compound effect for substrate activity at PEPT1 in Sprague-Dawley rat jejunum assessed as effective permeability in presence of non-metabolized PEPT1 substrate Gly-Sar; assay type: ADME
[6] = Half life in pH 7.2 phosphate buffer at 5 mM by HPLC analysis; assay type: physicochemical; method in brief: as §1
[7] = Half life in 0.1 M HCl at 5 mM by HPLC analysis; assay type: physicochemical; method in brief: as §1
[8] = Half life in Sprague-Dawley rat intestinal homogenates at 5 mM by HPLC analysis; assay type: ADME, tissue-based, Intestine; method in brief: as §2

Peff [1] | Drug uptake [2] | half-life at 5000 µM [3] [h] | half-life at 5000 µM [4] [h] | Ratio [5] | half-life at 5000 µM [6] [h] | half-life at 5000 µM [7] [h] | half-life at 5000 µM [8] [h] | Compound
Permeable | Not Active | > 20 | > 20 | 2.5 | > 20 | > 20 | > 20 | O=C1N[C@@H](CO)C(=O)N2C[C@H](O)C[C@@H]12
Permeable | Not Active | > 20 | 2.9 | 6.8 | 5.5 | > 20 | < 0.16 | CC(C)[C@H](N)C(=O)OC[C@@H]1NC(=O)[C@@H]2C[C@@H](O)CN2C1=O
